SENP1 FRET inh: SENP1 (human) catalytic domain inhibition. Q9P0U3. recombinant SENP1 catalytic domain, CyPet-SUMO1-YPet FRET cleavage. inhibition, % at 10 µM. actives 0.21% (n = 360,000). AID 624204;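 active means inhibition at least 30% at 10 µM, raw YFP signal under a set limit, fluorescence ratio 0.5 to 1.5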
Target sequence (Q9P0U3 419-644 limits assumed): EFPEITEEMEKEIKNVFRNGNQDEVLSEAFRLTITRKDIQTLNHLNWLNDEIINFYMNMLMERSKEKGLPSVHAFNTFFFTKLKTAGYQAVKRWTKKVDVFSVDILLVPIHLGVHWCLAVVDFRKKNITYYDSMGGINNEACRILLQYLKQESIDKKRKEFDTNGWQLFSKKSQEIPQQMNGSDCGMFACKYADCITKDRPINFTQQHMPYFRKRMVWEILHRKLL
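Test system: human SENP1 catalytic domain; medium: Tris pH 8 buffer plus EDTA, NaCl, BME, BSA, NP40, catalase; incubation: 50 min reaction at room temperature; technique: FRET, CFP and YFP emission; controls: no-enzyme low control and enzyme-plus-DMSO high control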
Arr AP2 block: inhibitors of human beta-arrestin and AP2 interaction; FITC-arrestin peptide / GST-AP2 beads, flow cytometry; AP2 beta2 appendage carries R879A mutation; inhibition, % at 10 µM; actives 0.31% (n = 340,000);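 active means inhibition above a set limit, near 3 SD of compounds lacking own fluorescence, cut at about 54% in these data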
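Assay system: GST-AP2 R879A bound to glutathione beads, E. coli-expressed; Medium: PBS with 0.05% Tween 20 and 0.1% BSA; Also added: fluorescein-tagged arrestin peptide at 50 nM final; Timing: 12 min plus 1 h, RT; Measured by: flow cytometry, FL1 (488/535 nm); Evaluation: percent drop in bead-associated FITC signal.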
FAS TE block: blocks the thioesterase domain of human fatty acid synthase; P49327; recombinant FAS-TE, OMFH fluorogenic substrate, fluorescence endpoint; inhibition, % at 15 µM; actives 0.67% (n = 360,000); AID 602261;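 active means compounds whose normalised, plate-corrected inhibition of enzyme fluorescence in the single-dose primary screen is 50% or more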
GASC-1 inh: inhibitors of human GASC-1 (JMJD2C) demethylase; Q9H3R0; GST-JMJD2C(1-420) H3K9me3 demethylation, DELFIA europium; inhibition, % at 2.35 µM; actives 0.069% (n = 330,000);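 active means more than half of a compound's replicate wells show inhibition beyond 50%, single wells judged on their own value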;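 further: signal counts dimethyl H3K9 product captured on neutravidin plate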
Target sequence (Q9H3R0 1-420 limits assumed): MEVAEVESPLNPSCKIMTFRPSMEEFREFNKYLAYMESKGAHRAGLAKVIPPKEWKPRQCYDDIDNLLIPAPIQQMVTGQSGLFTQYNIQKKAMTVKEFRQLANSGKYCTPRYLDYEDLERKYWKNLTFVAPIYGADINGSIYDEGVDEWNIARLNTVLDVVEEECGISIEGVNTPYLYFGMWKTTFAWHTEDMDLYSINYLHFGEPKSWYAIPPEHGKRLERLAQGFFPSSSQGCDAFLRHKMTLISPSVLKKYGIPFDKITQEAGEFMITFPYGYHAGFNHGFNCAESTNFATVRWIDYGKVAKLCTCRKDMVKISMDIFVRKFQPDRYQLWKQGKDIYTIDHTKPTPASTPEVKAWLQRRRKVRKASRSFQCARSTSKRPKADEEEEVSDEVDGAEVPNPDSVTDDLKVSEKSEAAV
FAS-TE inh conf: FAS thioesterase (human) inhibition, confirmation; AID 624325; inhibition, % at 15 µM; actives 45% (n = 2,300); shares compounds with FAS TE block; recombinant FAS-TE, OMFH fluorogenic substrate, fluorescence;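 active means compounds inhibiting the enzyme by at least 50% at 15 µM in any one of the replicates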
Of the large screens only hits and unclear results are named; the others gave an inactive call (follow-up assays come after a bar, where shown). A selection: hits, their analogues and other compounds. The true share with any hit is near 1.1%.

O=C(NNC(=O)c1ccc(S(=O)(=O)N2CCOCC2)cc1)c1ccccc1	none
COc1ccc2cc3cc(C(=O)N4CCCCC4C)oc3nc2c1 (stereo not given)	FAS TE block 75 | FAS-TE inh conf 62
CNC(=S)NN(C)c1nc(C)cc(C)n1	none
COCCCn1c(C)cc(C(=O)COC(=O)C23CC4CC(CC(O)(C4)C2)C3)c1C	none (no result: GASC-1 inh)
CCc1nc2c(OCc3ccc(C(F)(F)F)cc3)cccn2c1N(C=O)Cc1ccc(OC)cc1	FAS TE block 56.8 (no result: Arr AP2 block, GASC-1 inh) | FAS-TE inh conf 51.7
O=C1c2ccc(Cl)cc2S(=O)(=O)c2cccc(C(=O)N3CCC(Cc4ccccc4)CC3)c21	FAS TE block 84 | FAS-TE inh conf inactive
CCCCCCCCCCCCCCCCCCNc1ccn(C2OC(COP(=O)(O)OCC3OC(n4cc(F)c(=O)[nH]c4=O)CC3O)C(O)C2O)c(=O)n1 (stereo not given)	FAS TE block 55 (no result: GASC-1 inh) | FAS-TE inh conf inactive
CCCCCC1CC(CC(=O)Nc2ccc([N+](=O)[O-])cc2)C(=O)O1 (stereo not given)	FAS TE block 53.6 | FAS-TE inh conf 57.0
COc1cccc(OCC(=O)Nc2c3c(nn2-c2ccc(F)cc2)CS(=O)(=O)C3)c1	none
CCOC1=C2[C@H](c3ccc(CC)cc3)N(S(=O)(=O)c3ccc(C)cc3)C[C@H]2C(C#N)(C#N)C(C#N)(C#N)C1	FAS TE block 80 (no result: Arr AP2 block, GASC-1 inh) | FAS-TE inh conf inactive
C=CCNS(=O)(=O)c1ccc(C(=O)OCc2cc(=O)oc3cc(OC)ccc23)cc1	none
Cc1ccc(C)c(S(=O)(=O)ON2C(=O)c3ccccc3C2=O)c1	FAS TE block 83 | FAS-TE inh conf 88
O=C(CSc1nc2ccccc2s1)NC1CCS(=O)(=O)C1 (stereo not given)	none
O=C(CSc1nc2nc(-c3cccs3)cc(C(F)(F)F)c2c(=O)[nH]1)Nc1c(F)c(F)c(F)c(F)c1F	FAS TE block 50 | FAS-TE inh conf inactive
O=C(CCNC(=O)c1ccc([N+](=O)[O-])cc1)NC1CCCCCC1	FAS TE block 63 | FAS-TE inh conf 70
Cc1ccc([N+](=O)[O-])cc1NC(=S)NCCc1ccccc1	FAS TE block 55.5 | FAS-TE inh conf 71.3
O=C(CC1C[C@H](C(=O)N2CCOCC2)[C@@]2(CCC3CCCC3)c3[nH]c4ccccc4c3CCN2C1=O)NCc1cccc(C(F)(F)F)c1 (stereo not given in full)	FAS TE block 61 (no result: GASC-1 inh) | FAS-TE inh conf 34
C/C(=N\Nc1nc(-c2ccccc2O)nc2ccccc12)c1ccccc1	none
Cc1ccc([N+](=O)[O-])cc1NC(=O)C(Sc1ccccc1)c1ccccc1 (stereo not given)	FAS TE block 81.5 | FAS-TE inh conf 85.2
CCOC(=O)c1cc2c(=Cc3ccc(N(C)C)cc3)c3ccccc3n2[n+]1C	FAS TE block 62 (no result: GASC-1 inh) | FAS-TE inh conf 61
CN1/C(=C\C(=O)c2cccnc2)C(C)(C)c2ccccc21	none
COc1ccc(NC(=O)Nc2cccc3c2O[C@H](CN(C)C(=O)NC2CCCCC2)[C@@H](C)CN([C@H](C)CO)C3=O)cc1	FAS TE block 78 (no result: GASC-1 inh) | FAS-TE inh conf 71
CC(=O)N(c1c(C)n(C)n(-c2ccccc2)c1=O)C1(C(=O)NC2CCCCC2)CCCCC1	none
C=CCNC(=O)/C(=C\c1ccc(OC)cc1)NC(=O)c1ccc([N+](=O)[O-])cc1	FAS TE block 75.7 | FAS-TE inh conf 83.0
CCc1nc2ccc(C(=O)N3CCN(C)CC3)cn2c1N(CCC(C)C)CCN(C)C	none (no result: Arr AP2 block, GASC-1 inh)
Cc1ccc2nc(-c3ccc4c(c3)OCCO4)cn2c1	none
COc1ccc(/C=C(/NC(=O)c2ccc([N+](=O)[O-])cc2)C(=O)NCCCN(C)C)cc1	FAS TE block 71.2 | FAS-TE inh conf 77.2
COc1ccc(-c2noc3c2-c2nc(C4CCCCC4)sc2CC3)cc1	none
CCn1c(=O)n(CC)c2cc(N3CCCC3)c(NC(=O)c3ccccc3OC)cc21	none
N#Cc1cc(Cl)c(N2CCOCC2)cc1C#N	none
O=C(COC(=O)C1Cc2ccccc2CN1C(=O)c1ccccc1Cl)Nc1ccc(N2CCOCC2)cc1 (stereo not given)	none
Cc1c([N+](=O)[O-])cc(C(=O)Nc2ccc(Cc3ccncc3)cc2)cc1[N+](=O)[O-]	FAS TE block 63.3 | FAS-TE inh conf 51.0
O=C1/C(=C/c2ccccc2Cl)SC(=S)N1CCCC(=O)N(CCO)c1ccccc1	FAS TE block 56.3 | FAS-TE inh conf 39.6
C=CCn1c(C)c(C(C)=O)c(N2CCN(C(c3ccccc3)c3ccccc3)CC2)nc1=S	FAS TE block 58.4 | FAS-TE inh conf inactive
Cc1cc(S(=O)(=O)ON2C(=O)c3ccccc3C2=O)ccc1F	FAS TE block 82 | FAS-TE inh conf 79
C=CCNC(=S)Nc1ccc2cn[nH]c2c1	none
COC(=O)C1(C(=O)OC)C[C@H](/C=C/c2ccccc2)N(Cc2ccccc2OC)[C@@H]1c1cccs1	none (no result: Arr AP2 block, FAS TE block, GASC-1 inh)
O=C(Nc1nc(-c2ccccc2)c(C(=O)c2ccccc2)s1)c1ccc(S(=O)(=O)N2CCCCC2)cc1	FAS TE block 86 | FAS-TE inh conf inactive
Cc1ccc(SCC(=O)NC2CCS(=O)(=O)C2)cc1 (stereo not given)	none
O=c1c2sc3nc(N4CCOCC4)c4c(c3c2ncn1-c1ccccc1)CCCC4	none
Cc1ccsc1/C=N/NC(=O)c1nnn(-c2nonc2N)c1C(C)C	none
COc1ccc(-c2csc(NC(=S)NC(=O)/C=C/c3ccco3)n2)cc1OC	none
Cc1sc2nc(CN3CCOCC3)nc(Cl)c2c1C	none
COc1ccc(C2(CNC(=O)c3cccc([N+](=O)[O-])c3)CCCCC2)cc1OC	FAS TE block 51 | FAS-TE inh conf 70
O=C(NCCC(=O)N(CCc1ccccc1)Cc1ccccc1)c1ccc([N+](=O)[O-])cc1	FAS TE block 61, GASC-1 inh inconclusive | FAS-TE inh conf 42
Cc1cc(=O)n2nc(N3CCC(C(=O)NCCc4ccc(Cl)cc4)CC3)sc2n1	none
COc1ccc(CNC(=O)C[C@H]2C[C@H](C(=O)N3CCCCC3)[C@@]3(CCc4ccccc4)c4[nH]c5ccc(Cl)cc5c4CCN3C2=O)cc1OC	FAS TE block 69 (no result: GASC-1 inh) | FAS-TE inh conf inactive
COc1cccc(CNC(C)C(=O)Nc2ccc3c(c2)OCCO3)c1 (stereo not given)	none
CC(=O)N1N=C(c2cccc([N+](=O)[O-])c2)OC1c1cccc(Br)c1 (stereo not given)	FAS TE block 54 | FAS-TE inh conf 60
COc1ccc(N=NC2=C(O)CC(C)(C)CC2=O)cc1	none
